Experimental data as given in ChEMBL document CHEMBL4513216, “Probing the Open Global Health Chemical Diversity Library for Multistage-Active Starting Points for Next-Generation Antimalarials” (ACS Infect Dis, 2020).

Test: Toxicity liver stage against HepG2, at 10uM
Type: cell-based
Set-up: test concentration 10 uM, cell line HepG2-A16-CD81EGFP
Settings: human, HepG2-A16-CD81EGFP cells; read-out: INHIBITION
Procedure, shortened: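 Uninfected HepG2-A16-CD81EGFP cells, 3 × 10^3 per well, 1536-well, plated on prespotted compound at 10 μM final, parasite-free screening media added to match infected plates; puromycin 10 μM positive, DMSO 0.5% negative; run in parallel with 48 h PbLuc assay at 37 °C, 5% CO2; viability by CellTiter-Glo luminescence, normalized to controls.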
For Cc1cc(C(=O)NCc2ccnc(N3CCN(C)CC3)c2)sc1C, the cytotoxicity at 10 µM was -11.7%.
With CC(=O)N1CCCn2nc(CNS(=O)(=O)c3cc(C)cs3)cc2C1 the cytotoxicity at 10 µM was -9.58%.
In the case of CN(C)CC(=O)N1CC[C@H]2OCC[C@@]2(COCC2CC2)C1, the cytotoxicity at 10 µM is reported as 0.165%.
With CCN(Cc1ccco1)C(=O)NCc1nnc2n1CCCCC2 the cytotoxicity at 10 µM was -4.73%.
With Cc1ccc(CN2CCC3(CCN(Cc4ccncc4)CC3)CC2)cc1 the cytotoxicity at 10 µM was 8.4%.
Cc1cccc(OCCC(=O)N2CCN(S(=O)(=O)N(C)C)CC2)c1C gave a cytotoxicity at 10 µM of 2.66%.
Work on O=C(Nc1cc(F)ccc1OCC1CCCO1)N1CCCC1 (configuration not stated) yielded a cytotoxicity at 10 µM of -6.49%.
Work on CC1CCCN(Cc2c(C3CC3)n(CC(=O)N(C)C)c3ncccc23)C1 (configuration not stated) yielded a cytotoxicity at 10 µM of 4.04%.
Work on CN(Cc1ccco1)Cc1ccccc1CNC(=O)c1cnc[nH]1 yielded a cytotoxicity at 10 µM of 2.6%.
Compound O=C(C1CC1)N1CCC2(CC1)CNCc1ccccc12 has a cytotoxicity at 10 µM of 1.79%.
Compound Cc1ccc(CNc2ccn(CCc3ccncc3)n2)s1 has a cytotoxicity at 10 µM of 21.8%.
Cn1ccnc1CN1CCC2(CC1)CCN(Cc1ccoc1)C2 showed a cytotoxicity at 10 µM of -6.08%.
For CCNC(=O)NC(=O)CNC1(c2noc(C)n2)CCCCC1, the cytotoxicity at 10 µM was -1.3%.
For CN1CC2(COCCN(c3ncccn3)C2)OCC1=O (configuration not stated), the cytotoxicity at 10 µM was -112%.
With O=C(c1cccnc1O)N1CCN(CCc2cccs2)CC1 the cytotoxicity at 10 µM was -8.86%.
For Cc1ccc2c(c1)OC1(NC2=O)C(=O)N(C)c2ccccc21 (configuration not stated), the cytotoxicity at 10 µM was -23.8%.
NC(=O)c1nnn(-c2ccc(Cl)cc2)n1 gave a cytotoxicity at 10 µM of 8.99%.
With COc1cccc(NC(=O)NC(C)c2ccc3c(c2)CC(=O)N3)c1 (configuration not stated) the cytotoxicity at 10 µM was -3.49%.
In the case of CC(=O)N1CC(C(=O)NCCc2ncc(C)s2)C1, the cytotoxicity at 10 µM is reported as -1.33%.
With CN1CCN(C(=O)CC2CCN(CCc3ccccn3)CC2)CC1 the cytotoxicity at 10 µM was -2.89%.
In the case of N#Cc1csc(CNCCOc2ccccc2)c1, the cytotoxicity at 10 µM is reported as 8.35%.
Cn1ccnc1CN1CCC(Cc2ccccn2)CC1 gave a cytotoxicity at 10 µM of -10.2%.
For O=C(NCc1ccc2c(c1)OCO2)c1ccc(N2CCCCCC2)nc1, the cytotoxicity at 10 µM was -6.78%.
CCC(Nc1nc(C)nc2c1cnn2C)c1ncnn1CC (configuration not stated) showed a cytotoxicity at 10 µM of -7.17%.
Work on COc1cccc(CC(=O)N2CCCC(n3nc(C)cc3C)C2)c1 (configuration not stated) yielded a cytotoxicity at 10 µM of 0.441%.
O=C1CC[C@H](C(=O)N(CCc2ccccc2)C2CCOC2)N1 (some centres not stated) showed a cytotoxicity at 10 µM of 1.15%.
O=C(CC1CCN(c2ncnc3cccc(F)c23)CC1)N1CCCC1 showed a cytotoxicity at 10 µM of 7.28%.
Work on CCCc1cc(NC2CCN(Cc3ccccn3)CC2)n2nccc2n1 yielded a cytotoxicity at 10 µM of -3.91%.
Work on c1cnc2c(c1)cc([C@H]1CCCO1)n2CCN1CCCC1 yielded a cytotoxicity at 10 µM of 0.975%.
Compound CC(C)(C)c1ccc(=O)n(CN2CCCC(C(F)(F)F)C2)n1 (configuration not stated) has a cytotoxicity at 10 µM of -2.19%.
With O=C(NCc1ccc(Cl)s1)c1ccc(N2CCOC2=O)cc1 the cytotoxicity at 10 µM was 21.1%.
CN1CCCCC1CC(=O)Nc1ccc2ncn(C)c2c1 (configuration not stated) showed a cytotoxicity at 10 µM of 4.18%.
Work on COc1cccc2c1OCC(C(=O)N1CCC(N3CCOC3=O)CC1)C2 (configuration not stated) yielded a cytotoxicity at 10 µM of -19.7%.
Work on COCCn1ccnc1C1CCN(Cc2ccccc2C#N)CC1 yielded a cytotoxicity at 10 µM of -10.2%.
Cc1cc(C(=O)N2CCCCC2c2nc3cc(F)ccc3[nH]2)no1 (configuration not stated) gave a cytotoxicity at 10 µM of 19.6%.
Compound Cc1cc(N2CCC(Cc3cccnc3)CC2)ncn1 has a cytotoxicity at 10 µM of 1.96%.
Compound Cc1nc(CN2CCc3cncnc3C2)oc1C has a cytotoxicity at 10 µM of -12%.
In the case of CCN1CCCC(c2c(-c3ccccc3)ncn2CC(N)=O)C1 (configuration not stated), the cytotoxicity at 10 µM is reported as -15.4%.
O=S(=O)(CCc1ccccc1Cl)CC(O)CO (configuration not stated) gave a cytotoxicity at 10 µM of 10.7%.
With Cc1ccc2c(c1)CN(C(=O)c1ccncc1)C(CN(C)C)CO2 (configuration not stated) the cytotoxicity at 10 µM was -13.5%.
In the case of Cn1cc(C(=O)N2CCCC(c3ccncc3)C2)cn1 (configuration not stated), the cytotoxicity at 10 µM is reported as -13%.
For Cc1ccccc1CN1CCN(C(=O)c2cnc(C3CC3)[nH]c2=O)CC1, the cytotoxicity at 10 µM was 2.25%.
With Cc1noc([C@@H]2C[C@H]3CN(Cc4scnc4C)C[C@H]3O2)n1 the cytotoxicity at 10 µM was -136%.
Work on O=C(O)C1CN(c2cccc(Cl)c2)CCO1 (configuration not stated) yielded a cytotoxicity at 10 µM of -12.4%.
In the case of O=C(N[C@@H]1CCC[C@@H](N2CCOCC2)[C@@H]1O)c1cnn2cccnc12, the cytotoxicity at 10 µM is reported as -21.9%.
Work on Cn1ccc(C(=O)NCc2cccc(Cn3ccnc3)c2)cc1=O yielded a cytotoxicity at 10 µM of 8.42%.
Work on CNC(=O)NCC(=O)N1CCCC1Cc1cccc(F)c1 (configuration not stated) yielded a cytotoxicity at 10 µM of -2.59%.
